High-throughput results: PubChem, Johns Hopkins Ion Channel Center
An excerpt weighted towards active compounds, which were near 2.3% of everything screened.
TRPC4 act: opens the mouse TRPC4 cation channel. Q9QUQ5. HEK293 TRPC4beta/mu-opioid, Fluo4 calcium fluorescence; stronger effect = higher value. B-score at 10 µM. hit rate 0.49% among 310,000. AID 2237;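 active = B-score above 5 SD of library B-scores, and initial fluorescence ratio not above library mean plus 5 SD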;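 note: positive B-score marks a calcium rise read as TRPC4 activation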
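Test system: HEK293 cells stably co-expressing mouse TRPC4beta and mu-opioid receptor | Schedule: Fluo4 dye loading 45 min at room temperature, 110 s recording | Measured by: Kinetic Fluo4 calcium fluorescence, 5 s baseline at 1 Hz | Evaluation: B score of integrated ratio | Controls: Buffer (low) and maximal DAMGO (high)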
TRPC4 PAM: allosterically enhances the mouse TRPC4 cation channel; HEK293 TRPC4beta/mu-opioid, DAMGO EC20, Fluo-4 Ca2+ flux; stronger effect = higher value; B-score at 10 µM; hit rate 0.42% among 310,000;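 active = B-score of calcium response area above 5 SD of library B-scores, with initial fluorescence ratio within 5 SD of library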;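 note: B-score of integrated fluorescence ratio over time as area under calcium response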
TRPC6 inh: inhibitors of mouse TRPC6 channel; Q61143; HEK293-TRPC6, membrane potential dye, ACh-evoked depolarization; stronger effect = lower value; B-score at 10 µM; hit rate 1.1% among 310,000; AID 2553;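 active = B-score under library mean minus 3 SD, initial fluorescence not abnormally high, positive integrated signal ratio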;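 note: B-score derived from integrated fluorescence ratio over the kinetic read; more negative B-score means stronger inhibition of depolarization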
TRPC4 inh: blocks the mouse TRPC4 cation channel. Q9QUQ5. HEK293 TRPC4beta/mu-opioid, DAMGO-evoked Fluo4 calcium flux; stronger effect = lower value. B-score at 10 µM. hit rate 0.39% among 300,000;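 active = B-score over 3 SD under the library average, no early fluorescence shift, positive overall ratio signal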
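Assay system – HEK293 line stably carrying TRPC4beta and mu-opioid receptor · Doses – single dose · Detection – Fluo4 calcium-dye fluorescence, kinetic read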
TRPC6 act: activators of mouse TRPC6 channel. HEK293-TRPC6 membrane potential dye fluorescence; stronger effect = higher value. Q61143. hit rate 0.13% among 310,000. B-score at 10 µM;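 active = B-score of the integrated fluorescence ratio above library mean plus 3 SD, and starting fluorescence ratio within library mean plus 5 SD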;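 note: higher score means more depolarization so channel activation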
TRPC4 spec 2: mouse TRPC4 off-target activity of TRPC6 inhibitors, second screen; HEK293 TRPC4/MOR, membrane potential dye fluorescence; channel activated by saturating DAMGO dose; hit rate 42% among 920; shares compounds with TRPC6 inh; inhibition, % at 10 µM;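 active = compounds whose fluorescence signal differed from control wells by over 3 SD, either direction, in both duplicate plates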
TRPC4 spec: selectivity of TRPC6 inhibitors: effect on mouse TRPC4 | shares compounds with TRPC6 inh | HEK293 TRPC4/mu-opioid, membrane potential fluorescence | activity change, negative = inhibition, % at 10 µM | hit rate 61% among 920 | AID 2777;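 active = rise or fall in signal beyond 3 SD of buffer-only wells in both replicate plates, either sign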;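 note: integrated kinetic ratio of fluorescence range over baseline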
HEK293 MPD ctr 2-1: second counter-screen for TRPC6 inhibitors: parental HEK293 cells; shares compounds with TRPC6 inh; parental HEK293 membrane potential dye fluorescence; maximal acetylcholine challenge after compound addition; signal change vs control, % at 10 µM; hit rate 31% among 920;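 active = membrane potential signal moving either way by over 3 SD of the maximum-effect control, in both duplicate plates, meaning non-specific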
HEK293 MPD ctr-1: parental HEK293 nonspecific activity of TRPC6 inhibitors | shares compounds with TRPC6 inh | parental HEK293 membrane potential dye fluorescence | membrane potential signal change, % at 10 µM | hit rate 60% among 920 | AID 2780;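 active = membrane potential signal shifting up or down by more than 3 SD of buffer-only wells, on both duplicate plates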
HEK293 MPD ctr-2: checks TRPC6 modulator effects in parental HEK293 cells; membrane potential signal change, % at 10 µM; membrane potential dye fluorescence; hit rate 51% among 2,400; shares compounds with TRPC6 inh;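 active = membrane potential signal moves up or down beyond 5 SD from buffer-only wells, on both duplicate plates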
HEK293 MPD ctr 2-2: parental HEK293 nonspecific activity of TRPC6 modulators, second screen. inhibition, % at 10 µM. shares compounds with TRPC6 inh. membrane potential dye fluorescence; after compound, maximal acetylcholine stimulation. hit rate 14% among 2,400;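 active = membrane potential signal drops by more than 5 SD from the mean control signal, in both duplicate plates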;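 note: plate controls were acetylcholine ECmax control wells for no effect and buffer only wells for full effect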
TRPC4/MOR mod: selectivity of TRPC6 modulators against mouse TRPC4; AID 488927; shares compounds with TRPC6 inh; HEK293 TRPC4/mu-opioid, membrane potential fluorescence; percent change from control (negative = decrease, positive = increase), % at 10 µM; hit rate 69% among 2,400;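 active = membrane potential signal moved up or down beyond 5 SD of buffer control wells, in both duplicate plates, actives on both sides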;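 note: plate controls were assay buffer wells for no effect and DAMGO maximal-effect wells for full effect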
TRPC4/MOR inh 2: mouse TRPC4 off-target activity of TRPC6 modulators, second screen; shares compounds with TRPC6 inh; HEK293 TRPC4/mu-opioid, membrane potential dye fluorescence; stimulated with maximal-effect DAMGO; inhibition, % at 10 µM; hit rate 55% among 2,400;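 active = drop in membrane potential signal beyond 5 SD of the control wells in both duplicate plates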;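 note: TRPC4 counter screen for TRPC6 hits run under conditions tuned for TRPC6 not TRPC4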
TRPC6 block conf: confirmation of mouse TRPC6 inhibitors; hit rate 43% among 3,300; inhibition, % at 10 µM; shares compounds with TRPC6 inh; HEK293-TRPC6, membrane potential dye, ACh-evoked depolarization;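 active = fluorescence ratio falls more than 5 SD below the full-stimulation control mean, in both duplicate runs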;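 note: integrated fluorescence ratio of peak minus minimum over baseline after agonist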
TRPC6 act conf: confirmation of mouse TRPC6 activators; shares compounds with TRPC6 inh; HEK293-TRPC6 membrane potential dye fluorescence, FDSS; activation, % at 10 µM; hit rate 11% among 2,800; AID 488961;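 active = ratio signal rise beyond 5 SD above unstimulated control wells' mean, seen in both duplicate runs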;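 note: plate controls were buffer EC0 wells for no effect and acetylcholine ECmax response for full effect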
* hit, by the source's call; i = inactive; . = not tested or not shown.

SMILES | TRPC4 act | TRPC4 PAM | TRPC6 inh | TRPC4 inh | TRPC6 act | TRPC6 block conf | others
Cc1cccc(CN2CCCC(C(=O)c3ccc(C(F)(F)F)cc3)C2)n1 (stereo not given) | i | i | i | i | i | .
O=C(N=Nc1c(O)[nH]c(=O)[nH]c1=O)C1COc2ccccc2O1 (stereo not given) | i | i | i | i | i | .
CC(C)n1c(=O)c(C=Nc2cccc([N+](=O)[O-])c2)c(O)n(CCc2ccccc2)c1=O | i | i | i | i | i | .
Cc1cccc(NC(=O)C(C)N2CC=C(c3ccccc3)CC2)c1 (stereo not given) | i | i | i | i | i | .
O=C(c1ccc(C(F)(F)F)cc1)C1CCCN(C2CCSCC2)C1 (stereo not given) | i | i | -7.8* | i | i | i | TRPC4 spec 2=i;TRPC4 spec=15%*;HEK293 MPD ctr 2-1=i;HEK293 MPD ctr-1=8.5%*
CCOc1ccccc1CNCCc1ccc2c(c1)OCO2 | i | i | i | i | i | .
CCOc1ccccc1CN1C2CCC1CC(c1ccc(C)cc1)C2 (stereo not given) | i | i | i | i | 16* | i | HEK293 MPD ctr-2=265%*;HEK293 MPD ctr 2-2=i;TRPC4/MOR mod=69%*;TRPC4/MOR inh 2=58%*;TRPC6 act conf=108%*
CCN1CCN(c2ncnc3ccc(Br)cc23)CC1 | i | i | -7.6* | i | i | i | TRPC4 spec 2=i;TRPC4 spec=i;HEK293 MPD ctr 2-1=i;HEK293 MPD ctr-1=-192%*;TRPC6 act conf=i
CCc1cc2c(N3CCN(C)CC3)ncnc2s1 | i | i | i | i | i | .
